# Test results reported in ChEMBL document CHEMBL4138133, “2,3-Dihydro-3β-methoxy Withaferin-A Protects Normal Cells against Stress: Molecular Evidence of Its Potent Cytoprotective Activity” (J Nat Prod, 2017).
# Active and inactive are the calls of the source. The rule behind the calls is not given here.
# Tests used:
# TIG-3 [1] = test: Cytoprotective activity against H2O2-induced oxidative stress in human TIG3 cells assessed as increase in cell survival at 3 uM pretreated with H2O2 for 2 hrs followed by compound addition measured after 72 hrs by crystal violet staining based assay; format: functional
# TIG-3 [2] = test: Cytoprotective activity against H2O2-induced oxidative stress in human TIG3 cells assessed as decrease in gammaH2AX level at 0.6 uM pretreated with H2O2 for 2 hrs followed by compound addition by immuno fluorescence staining based analysis; format: functional, cell-based
# Procedure, shortened: (§1)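 TIG-3 fibroblasts (DMEM, 10% FBS, 37 °C) stressed with H2O2 (500 μM, 2 h) or UV (50 mJ/cm2), then recovered in compound-supplemented medium. Cells fixed in chilled absolute methanol and immunostained for the marker. Images taken by fluorescence microscopy and staining intensity quantified. Triplicate experiments.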
# TIG-3 [3] = test: Cytoprotective activity against UV irradiation-induced stress in human TIG3 cells assessed as decrease in CARF level irradiated with 50 mJ/cm2 of UV radiations followed by compound addition by immuno fluorescence staining based assay; format: functional, cell-based
# TIG-3 [4] = test: Cytoprotective activity against cisplatin-induced stress in human TIG3 cells assessed as increase in cell survival pretreated with cisplatin for 24 hrs followed by compound addition measured after 2 days by crystal violet staining based assay; format: functional
# [5] = target: T1, MAP kinase p38 (Homo sapiens) (UniProt O15264+Q15759+Q16539+P53778); test: Induction of p38 MAPK phosphorylation at Thr180/Tyr182 residues in UV-irradiated human TIG3 cells using 50 mJ/cm2 of UV radiations followed by compound addition by immuno fluorescence staining based analysis; procedure, shortened: as §1
# TIG-3 [6] = test: Cytoprotective activity against H2O2-induced oxidative stress in human TIG3 cells assessed as increase in full length PARP level at 0.6 uM pretreated with H2O2 for 2 hrs followed by compound addition by immunoblot analysis; format: functional, cell-based
# Procedure, shortened: (§2)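 TIG-3 cells stressed with H2O2 (500 μM, 2 h), then recovered in medium containing 0.3 or 0.6 μM compound. Lysed in NP40 buffer; 10−20 μg protein immunoblotted for pAkt Ser473, p-p38 Thr180/Tyr182, p-p44/42 Thr202/Tyr204, β-catenin, survivin, Bcl-2 or full-length PARP-1. Triplicate experiments.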
# TIG-3 [7] = test: Cytoprotective activity against UV irradiation-induced stress in human TIG3 cells assessed as decrease in p53 level irradiated with 50 mJ/cm2 of UV radiations followed by compound addition by immuno fluorescence staining based assay; format: functional, cell-based
# TIG-3 [8] = test: Decrease in keap1 expression level in human TIG3 cells at 0.3 to 3 uM by immunoblot analysis; format: ADME, cell-based; details: tig-3, 3 µM
# Procedure, shortened: (§3)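 TIG-3 cells treated with compound, lysed in NP40 buffer (centrifuged 20 min, 4 °C); 10−20 μg protein immunoblotted for indicated proteins; band quantitation from three independent experiments, Student's t or Mann−Whitney test.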
# [9] = target: Mitogen-activated protein kinase 3 (Homo sapiens) (UniProt P27361); test: Induction of ERK1 phosphorylation at Thr202 residues in H2O2 treated human TIG3 cells pretreated with H2O2 for 2 hrs followed by compound addition by immuno fluorescence staining based analysis; procedure, shortened: as §1
# Mitogen-activated protein kinase 3 (Homo sapiens), sequence (P27361 whole entry): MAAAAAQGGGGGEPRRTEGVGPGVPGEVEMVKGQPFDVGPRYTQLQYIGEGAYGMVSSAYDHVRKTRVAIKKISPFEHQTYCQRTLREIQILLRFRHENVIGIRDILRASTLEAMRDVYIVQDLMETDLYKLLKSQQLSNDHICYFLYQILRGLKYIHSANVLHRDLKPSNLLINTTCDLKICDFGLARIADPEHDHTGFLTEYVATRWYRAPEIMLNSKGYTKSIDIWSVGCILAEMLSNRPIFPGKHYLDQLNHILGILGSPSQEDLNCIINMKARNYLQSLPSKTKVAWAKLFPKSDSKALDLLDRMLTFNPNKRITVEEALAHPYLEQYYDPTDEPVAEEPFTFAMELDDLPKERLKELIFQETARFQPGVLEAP
# TIG-3 [10] = test: Cytoprotective activity against H2O2-induced oxidative stress in human TIG3 cells assessed as decrease in phosphorylated ATM level at 0.6 uM pretreated with H2O2 for 2 hrs followed by compound addition by immuno fluorescence staining based analysis; format: functional, cell-based; procedure, shortened: as §1
# TIG-3 [11] = test: Cytoprotective activity against doxorubicin-induced stress in human TIG3 cells assessed as increase in cell survival pretreated with doxorubicin for 24 hrs followed by compound addition measured after 2 days by crystal violet staining based assay; format: functional
# [12] = target: T1, MAP kinase p38 (Homo sapiens); test: Induction of p38 MAPK phosphorylation at Thr180/Tyr182 residues in H2O2 treated human TIG3 cells at 0.6 uM pretreated with H2O2 for 2 hrs followed by compound addition by immunoblot analysis; procedure, shortened: as §2
# [13] = target: Kelch-like ECH-associated protein 1 (Homo sapiens, UniProt Q14145); test: Activation of keap1 in human TIG3 cells assessed as Nrf2 nuclear accumulation at 0.6 uM by immuno staining analysis; format: cell-based
# Kelch-like ECH-associated protein 1, sequence (Q14145 whole entry): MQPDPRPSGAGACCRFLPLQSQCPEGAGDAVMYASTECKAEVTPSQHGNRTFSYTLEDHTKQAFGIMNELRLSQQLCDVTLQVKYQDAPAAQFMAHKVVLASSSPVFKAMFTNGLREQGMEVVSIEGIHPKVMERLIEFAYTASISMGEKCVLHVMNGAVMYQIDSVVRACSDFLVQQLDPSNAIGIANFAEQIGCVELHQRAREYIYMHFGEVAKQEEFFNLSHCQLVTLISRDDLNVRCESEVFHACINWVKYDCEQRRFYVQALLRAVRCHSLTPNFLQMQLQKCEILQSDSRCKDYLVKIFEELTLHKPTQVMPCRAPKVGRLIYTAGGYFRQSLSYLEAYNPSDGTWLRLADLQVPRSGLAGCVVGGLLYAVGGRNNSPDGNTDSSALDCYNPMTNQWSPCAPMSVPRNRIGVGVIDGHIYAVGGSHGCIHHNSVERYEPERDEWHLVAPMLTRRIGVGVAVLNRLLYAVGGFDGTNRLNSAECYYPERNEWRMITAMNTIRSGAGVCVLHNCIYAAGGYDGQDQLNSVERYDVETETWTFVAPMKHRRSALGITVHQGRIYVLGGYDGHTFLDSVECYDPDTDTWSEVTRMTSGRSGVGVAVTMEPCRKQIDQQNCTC
# Procedure, shortened: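 Methanol-fixed (chilled absolute methanol) TIG-3 fibroblasts treated with Wi-A or 3βmWi-A; immunofluorescence staining with antibodies, imaged by epifluorescence microscopy; signal quantitated from three independent experiments.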
# TIG-3 [14] = test: Cytoprotective activity against human TIG3 cells assessed as increase in cell viability at 1.5 to 3 uM pretreated with Wi-A at 0.3 uM for 24 hrs followed by compound addition measured after 48 hrs; format: functional, cell-based
# Procedure, shortened: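 TIG-3 cells pretreated with 0.3 μM Wi-A for 24 h, then incubated with 1.5 or 3 μM compound for 48 h before viability was read. Triplicate, mean ± SEM.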
# [15] = target: Mitogen-activated protein kinase 1 (Homo sapiens) (UniProt P28482); test: Induction of ERK2 phosphorylation at Tyr204 residues in H2O2 treated human TIG3 cells pretreated with H2O2 for 2 hrs followed by compound addition by immuno fluorescence staining based analysis; procedure, shortened: as §1
# Mitogen-activated protein kinase 1 (Homo sapiens), sequence (P28482 whole entry): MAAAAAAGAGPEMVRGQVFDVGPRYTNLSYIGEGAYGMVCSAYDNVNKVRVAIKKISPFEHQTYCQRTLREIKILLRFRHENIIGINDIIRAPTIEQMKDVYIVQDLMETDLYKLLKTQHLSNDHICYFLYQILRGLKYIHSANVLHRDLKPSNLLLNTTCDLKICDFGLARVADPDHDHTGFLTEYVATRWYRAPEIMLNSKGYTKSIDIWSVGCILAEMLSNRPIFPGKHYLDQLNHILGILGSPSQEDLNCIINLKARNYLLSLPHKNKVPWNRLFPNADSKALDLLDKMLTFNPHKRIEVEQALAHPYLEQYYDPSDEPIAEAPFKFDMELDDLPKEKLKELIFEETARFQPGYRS
# TIG-3 [16] = test: Induction of oxidative stress in human TIG3 cells assessed as increase in p53 expression level at 0.6 uM by immunoblot analysis; format: cell-based; details: tig-3, 0.6 µM; procedure, shortened: as §3
# TIG-3 [17] = test: Cytotoxicity against human TIG3 cells assessed as decrease in ROS generation at 1.5 to 3 uM after 48 hrs; format: cell-based; details: tig-3, 48 h
# TIG-3 [18] = test: Cytotoxicity against human TIG3 cells assessed as inhibition of colony formation by crystal violet staining based assay; format: cell-based
# Procedure, shortened: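 500 cells/well seeded, cultured about 2 weeks with medium (control or compound-supplemented) renewed every fourth day; colonies fixed, stained, counted; triplicates, Student's t test.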
# [19] = target: RAC-alpha serine/threonine-protein kinase (Homo sapiens) (UniProt P31749); test: Induction of AKT-mediated beta-catenin expression level in H2O2 treated human TIG3 cells at 0.6 uM pretreated with H2O2 for 2 hrs followed by compound addition by immunoblot analysis; procedure, shortened: as §2
# RAC-alpha serine/threonine-protein kinase (Homo sapiens), sequence (P31749 whole entry): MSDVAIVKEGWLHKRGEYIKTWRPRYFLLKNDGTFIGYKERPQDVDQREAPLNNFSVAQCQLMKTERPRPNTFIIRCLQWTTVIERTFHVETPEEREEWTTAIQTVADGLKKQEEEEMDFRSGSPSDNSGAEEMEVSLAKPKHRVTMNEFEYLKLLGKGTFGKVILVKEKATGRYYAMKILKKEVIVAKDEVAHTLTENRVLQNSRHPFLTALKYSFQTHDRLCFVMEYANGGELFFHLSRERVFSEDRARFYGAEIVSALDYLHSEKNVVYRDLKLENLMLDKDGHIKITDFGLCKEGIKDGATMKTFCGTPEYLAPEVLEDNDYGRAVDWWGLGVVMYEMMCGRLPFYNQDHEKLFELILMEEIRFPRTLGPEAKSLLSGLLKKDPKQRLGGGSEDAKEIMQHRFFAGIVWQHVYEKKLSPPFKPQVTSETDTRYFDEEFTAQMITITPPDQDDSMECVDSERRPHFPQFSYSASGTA
# Homo sapiens = species on record: Homo sapiens; test: Induction of AKT/p38/p44 MAPK-mediated survivin expression level in H2O2 treated human TIG3 cells at 0.6 uM pretreated with H2O2 for 2 hrs followed by compound addition by immunoblot analysis; procedure, shortened: as §2
smiles,measurement,setting,value
CO[C@H]1CC(=O)[C@]2(C)[C@H]3CC[C@]4(C)[C@@H]([C@H](C)[C@H]5CC(C)=C(CO)C(=O)O5)CC[C@H]4[C@@H]3C[C@H]3O[C@]32[C@H]1O,Activity,TIG-3 [1],Active
same,Activity,TIG-3 [2],Active
same,Activity,TIG-3 [3],Active
same,Activity,TIG-3 [4],Dose-dependent effect
same,Activity,[5],Active
same,Activity,TIG-3 [6],Active
same,Activity,TIG-3 [7],Active
same,Activity,TIG-3 [8],Non-Toxic
same,Activity,[9],Active
same,Activity,TIG-3 [10],Active
same,Activity,TIG-3 [11],Dose-dependent effect
same,Activity,[12],Active
same,Activity,[13],Not Active
same,Activity,TIG-3 [14],Active
same,Activity,[15],Active
same,Activity,TIG-3 [16],Non-Toxic
same,Activity,TIG-3 [17],Non-Toxic
same,Activity,TIG-3 [18],Non-Toxic
same,Activity,[19],Active
same,Activity,Homo sapiens,Active
